Laboratory results as given in the EternaBench riboswitch data.

System: MS2 coat protein
Assay: apparent Kd, MS2 coat protein; higher = weaker binding; RNA-MaP array; FMN 200 µM where present
Method in brief: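 Apparent Kd: the median of filtered binding-curve fits from single clusters. Designs were transcribed on Illumina sequencing-chip clusters by stalled E. coli RNA polymerase and titrated with SNAP-549-labelled MS2 coat protein from 0.7 or 1.5 nM, doubling to 3 µM, in 100 mM Tris-HCl pH 7.5, 80 mM KCl, 4 mM MgCl2, BSA, DTT, yeast tRNA and Tween-20. Each series ran without and then with constant ligand, and green signal was normalised to red-channel RNA signal and control-cluster median Fmax.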

[1] = designed as: OFF switch for flavin mononucleotide, no ligand
[2] = ligand present: flavin mononucleotide, designed as: OFF switch for flavin mononucleotide
[3] = designed as: ON switch for flavin mononucleotide, no ligand
[4] = ligand present: flavin mononucleotide, designed as: ON switch for flavin mononucleotide

UUUUAACAUGAGGAUCACCCAUGUGAGGAUAUCGAAAUUUAUAUUUAUAUUAAUUAAUCGAGAAGGCACAUUUU
apparent Kd [1]: 151 nM | apparent Kd [2]: 156 nM

AAAUUGUGAGGAUAUCAGGUGUGCUAGCGUACUGGUACAUCUGAGAAGGCACAUGAGGAUCACCCAUGUUUCUU
apparent Kd [1]: 16.1 nM | apparent Kd [2]: 44.2 nM

GCCUCACAUGAGGAUCACCCAUGUCAGGAUAUCUCAGCCUCACAUCAAACAAGGCUUCAGAGAAGGGACGUAAA
apparent Kd [1]: 37.4 nM | apparent Kd [2]: 77.4 nM

AAUUAUUUUUGAGGAUAUUGUGGUGAAACACCACAAGAAGGCAAGAUACACAUGAGGAUCACCCAUGUGAGCCUGAUGCUUAUG
apparent Kd [1]: 17.1 nM | apparent Kd [2]: 21.3 nM

UGAUCUUUUGUUAGGAUAUGCUGGGUUUUUUCUCAGCAGAAGGGACAUGAGGAUCACCCAUGUUUUGUCAUAAA
apparent Kd [1]: 18.9 nM | apparent Kd [2]: 47.6 nM

UGUCCAUAGCAGAAGGACAUGUAUAAUCAUGAAAACAUGAGGAUCACCCAUGUAGGAUAUGCUAUGGACUAAGAGCGAAAGCUC
apparent Kd [1]: 19.9 nM | apparent Kd [2]: 297 nM

GUCAGCUCGUGAGGAUAUACAUCACUGCGAAAGCAGUGUAUUAAGAUCACAUGAGGAUCACCCAUGUAGAAGGCACGAGCUGAU
apparent Kd [1]: 43.7 nM | apparent Kd [2]: 626 nM

GUAGCAUACCGAGGAUAUUCAGGGCGUGGAUAGACAUGAGGAUCACCCAUGUGGCGAAAGCCUAGGGAGAAGGCGGAAUGCUAC
apparent Kd [3]: 26.9 nM | apparent Kd [4]: 17.6 nM

GUUUUUUGUCAUGUACAUGAGGAACAUGAGGAUCACCCAUGUAGAAGGAAUUUUUUUAAGUUUAGUUAGGAUAUACAUAUAUUG
apparent Kd [1]: 50.6 nM | apparent Kd [2]: 31.9 nM

GCUGACGAUGUAGGAUAUCUCGACGAUAAGUCGAGAGAAGGACAUGAGGAUCACCCAUGUACUCAAACGUCAGCGAGGAAACUC
apparent Kd [1]: 18.7 nM | apparent Kd [2]: 27.6 nM

GUGUACAGAGGAUAUACAGGAGCUAGGAAACUAGCAACCUCACAUGAGGAUCACCCAUGUAGAAGGCUGUACAC
apparent Kd [1]: 251 nM | apparent Kd [2]: 66.7 nM

AAACCGUGUGGAGGAUAUGCAGUUGAGGUGAGGUAGCAACUCUAUACGACAGCAGAAGGCCACAUGAGGAUCACCCAUGUAGGU
apparent Kd [1]: 489 nM | apparent Kd [2]: 158 nM

CAGAUCGAUGUGAGGAUAUCUGUGUUACCCUGUAAGGAGAAGGCACAUGAGGAUCACCCAUGUGAUUCGGUCCU
apparent Kd [1]: 40.4 nM | apparent Kd [2]: 36.3 nM

AAGAAACAUGAGGAUCACCCAUGUAGAAAUAUGGGAGGAUAUACGAAGACGAAAGUCAAAGUAGAAGGCCUAAAAG
apparent Kd [3]: 94.6 nM | apparent Kd [4]: 27.7 nM

AUCAGCUCGUCAGGAUAUACGUCACUGCGUCAGCAGUGUGGUAAGAUAACAUGAGGAUCACCCAUGUAGAAGGGACGAGCUGAU
apparent Kd [1]: 7.29 nM | apparent Kd [2]: 13.1 nM

CGAUGAGGAGUGAGGAUAUCGUGUUCGAAAGAACGUGAGAAGGCACAUGAGGAUCACCCAUGUGAUCCUUAUCG
apparent Kd [1]: 28.3 nM | apparent Kd [2]: 67.9 nM

UUUUAACAUGAGGAUCACCCAUGUCGUUCAAAUCAAGGAUAUCAGGCGUGUGCACACGCCUGAGAAGGUGAAUCUC
apparent Kd [3]: 135 nM | apparent Kd [4]: 320 nM

GUGUACAGAGGAUAUACAAUAGGAGUUACGAAAGUAACUUCACAUGAGGAUCACCCAUGUAGAAGGCUGUACAC
apparent Kd [1]: 18.1 nM | apparent Kd [2]: 37.8 nM

CGAGCCUAUGUAAGGAUAUCACGAUAAAACCAGCGUGAGAAGGUACAUGAGGAUCACCCAUGUUCACGACUGGC
apparent Kd [1]: 13.9 nM | apparent Kd [2]: 14.7 nM

CGUGUCAUCGAGAAGGCCUCAACAUGAGGAUCACCCAUGUUGUAAUAUGGGAGGAUAUCGAUGAUACAGCUACGUUUCGUAGCG
apparent Kd [3]: 19.1 nM | apparent Kd [4]: 6.07 nM

AUUACAUGAGGAUCACCCAUGUACAGAACGUUUCAAUACAGUGAGGAUAUACGAAAUGUAGGAACGUAGAAGGCACUGGGUACA
apparent Kd [3]: 181 nM | apparent Kd [4]: 65.8 nM

AGAAAUCAUGUAGGAUAUGCAUGGCGAAGCUACGCAGAAGGACAUGAGGAUCACCCAUGUUAUAGCGUCCGAGAAAGGAUGCAA
apparent Kd [1]: 27.9 nM | apparent Kd [2]: 187 nM

GGAUGAGCAAUAGGAUAUGCUGGGAUUGAAUGGGUAGAAGGAUUUCUAGUGGGAAAGACAUGAGGAUCACCCAUGUCGCGGCCC
apparent Kd [3]: 23.8 nM | apparent Kd [4]: 25.3 nM

CGCAAACUUGGGUUUAAUGGUGCAUAGGAUAUGCUUGUACAUGAGGAUCACCCAUGUACUAUUGUGCAGAAGGGUGCAUUUGCG
apparent Kd [3]: 7.97 nM | apparent Kd [4]: 5.77 nM

AAUAUAAGAGCUGGUAAAUAACUCACAUGAGGAUCACCCAUGUAGGAUAUCAGCACGAUAAGUGCUGAGAAGGACAUCCAGCUC
apparent Kd [1]: 15.4 nM | apparent Kd [2]: 16.2 nM

AUUUAUGUCAAAGGAUAUAUAAAUAAAUUUAUAACAUGAGGAUCACCCAUGUACUUUAGUAUGAGGUAGAAGGUUGAUAAGAGU
apparent Kd [3]: 47.6 nM | apparent Kd [4]: 35.6 nM

UGAGCAUGAGGAUAUACAUGACGUGCCGUAGCACGAGGUCUACAUGAGGAUCACCCAUGUAGAAGGCAUGUUCU
apparent Kd [1]: 23 nM | apparent Kd [2]: 87.4 nM
